{"data": "Published values of several laboratories", "target": "Sodium-dependent noradrenaline transporter (SLC6A2, Homo sapiens, UniProt P23975)", "note": "Lines come from different studies, so protocols differ."}
{"SMILES": "CN(CCN1CCC(OC(=O)Nc2ccccc2-c2ccccc2)CC1)C(=O)c1ccc(CN2CCC(C(N)=O)CC2)cc1", "effect on": "ligand displacement", "method": "radioligand", "tested at": "1 µM", "inhibition [%]": 1}
{"SMILES": "CCN(CC)CCCC[C@H](NC(=O)[C@H](CC(C)C)NC(=O)[C@H](C)NC(=O)[C@H](Cc1ccccc1)NC(=O)c1ccc(C(C)(C)C)cc1)C(=O)N[C@@H](CO)C(=O)OC", "effect on": "ligand displacement", "method": "radioligand", "tested at": "10 µM", "inhibition [%]": -13}
{"SMILES": "COCc1c(-c2cc3cc(C)cc(OC)c3s2)c2c(N)ncnn2c1CN1CCNC(=O)C1", "effect on": "ligand displacement", "method": "radioligand", "tested at": "10 µM", "inhibition [%]": 47}
{"SMILES": "Clc1ccc2c(C3CCN(CCc4c[nH]c5ccccc45)CC3)c[nH]c2c1", "effect on": "ligand displacement", "method": "radioligand", "tested at": "10 µM", "inhibition [%]": 90}
{"SMILES": "Cc1noc([C@H]2C[C@@H](c3ccc(C(F)(F)F)cc3)CN(C(=O)N3CCS(=O)(=O)C3)C2)n1", "effect on": "cell-free assay", "tested at": "10 µM", "inhibition [%]": -20.2}
{"SMILES": "CC(C)N1CCC[C@H]1CNC(=O)c1cn(C2CCCC2)c(=O)c2c1c1ccccc1n2C", "effect on": "ligand displacement", "method": "radioligand", "tested at": "10 µM", "inhibition [%]": 28}
{"SMILES": "CC(C)(C)c1ccc(C(=O)Nc2cc(Cl)c(-c3ccccc3)cc2C(=O)O)cc1", "effect on": "ligand displacement", "method": "radioligand", "tested at": "10 µM", "inhibition [%]": 91}
{"SMILES": "Fc1ccc(C(OCCN2CCN(CCCc3ccccc3)CC2)c2ccc(F)cc2)cc1", "effect on": "transporter uptake", "action": "inhibitor", "cell line": "HEK293", "tested at": "1 µM", "inhibition [%]": 89.9}
{"SMILES": "CS(=O)(=O)N1CCCC(NC(=O)[C@H](CCC2CCCCC2)NC(=O)c2ccc(CNC(=O)c3cnc4ccccn34)cc2)C1 (stereo partly drawn)", "effect on": "cell-free assay", "tested at": "10 µM", "inhibition [%]": 3}
{"SMILES": "COc1ccc(C(CN(C)C)C2(O)CCCCC2)cc1 (stereo not drawn)", "effect on": "transporter uptake", "action": "inhibitor", "cell line": "HEK293", "tested at": "1 µM", "inhibition [%]": 28.8}
{"SMILES": "COc1ccc(S(=O)(=O)N2CCCCC2)cc1C", "effect on": "ligand displacement", "method": "radioligand", "tested at": "10 µM", "inhibition [%]": "< 30"}
{"SMILES": "O=C(Nc1cccnn1)N1CCN([C@@H]2CCOc3cc(C(F)(F)F)ccc32)CC1", "effect on": "ligand displacement", "tested at": "20 µM", "inhibition [%]": 15}
